Columns and labels:
HT-1080 = test: Cytotoxicity against human HT1080 cells assessed as reduction in cell viability after 48 hrs by CellTiter 96 Aqueous One solution cell proliferation assay; assay type: functional, cell-based; conditions: HT-1080, 48 h
Method in brief: (§1)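 Cells grown in DMEM high glucose with 10% heat-inactivated FCS, seeded at 5000/well and left 18 h. Compounds added at 1 nM–100 µM final (0.2% vehicle), n = 4 wells per concentration, with colour blanks. After 48 h, MTS reagent added for 2 h and A490 read. IC50 from a variable-slope sigmoidal fit.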

Rattus norvegicus [1] = test: Antikaliuretic effect in Sprague-Dawley rat assessed as increase in acetazolamide-induced Na+ excretion at 1.5 mg/kg, iv measured after 6 hrs post dose relative to acetazolamide-treated control; assay type: ADME, organism-based; conditions: in vivo
Method in brief: (§2)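 Male 21-week-old Sprague-Dawley rats, 8 per group. One ip injection of 25 mg/kg acetazolamide (25 mg/mL in 0.9% saline, 1 mL/kg) or vehicle, then one iv injection of 1.5 mg/kg compound (1.5 mg/mL, 1 mL/kg) in 50 mM acetate buffer pH 5.5/5% DMSO, with 0.5% Tween-80 for some compounds. Total urine collected in metabolic cages over 6 h. Urine Na+ and K+ measured on a biochemistry analyzer. Mean ± SEM reported.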

Coagulation factor XI = Coagulation factor XI (Homo sapiens, UniProt P03951); test: Inhibition of factor 11a (unknown origin) using chromogenic L-pyroGlu-L-Pro-L-Arg-p-nitroaniline as substrate by […]
Coagulation factor X = Coagulation factor X (Homo sapiens, UniProt P00742); test: Inhibition of factor 10a (unknown origin) using chromogenic H-D-Ile-L-Pro-L-Arg-p-nitoraniline as substrate by fluorescence assay
Plasminogen = Plasminogen (Homo sapiens, UniProt P00747); test: Inhibition of plasmin (unknown origin) using chromogenic H-D-Ile-L-Pro-L-Arg-p-nitoraniline as substrate by […]
[2] = target: T1, Epithelial sodium channel subunit alpha (Homo sapiens, UniProt P37088); test: Inhibition of S-3969-stimulated recombinant human ENaC alpha subunit expressed in HEK293 cells at 10 uM preincubated for 5 mins followed by S-3969 stimulation by FLIPR assay; assay type: cell-based; conditions: hek293, 10 µM
T1 sequence (P37088 whole entry): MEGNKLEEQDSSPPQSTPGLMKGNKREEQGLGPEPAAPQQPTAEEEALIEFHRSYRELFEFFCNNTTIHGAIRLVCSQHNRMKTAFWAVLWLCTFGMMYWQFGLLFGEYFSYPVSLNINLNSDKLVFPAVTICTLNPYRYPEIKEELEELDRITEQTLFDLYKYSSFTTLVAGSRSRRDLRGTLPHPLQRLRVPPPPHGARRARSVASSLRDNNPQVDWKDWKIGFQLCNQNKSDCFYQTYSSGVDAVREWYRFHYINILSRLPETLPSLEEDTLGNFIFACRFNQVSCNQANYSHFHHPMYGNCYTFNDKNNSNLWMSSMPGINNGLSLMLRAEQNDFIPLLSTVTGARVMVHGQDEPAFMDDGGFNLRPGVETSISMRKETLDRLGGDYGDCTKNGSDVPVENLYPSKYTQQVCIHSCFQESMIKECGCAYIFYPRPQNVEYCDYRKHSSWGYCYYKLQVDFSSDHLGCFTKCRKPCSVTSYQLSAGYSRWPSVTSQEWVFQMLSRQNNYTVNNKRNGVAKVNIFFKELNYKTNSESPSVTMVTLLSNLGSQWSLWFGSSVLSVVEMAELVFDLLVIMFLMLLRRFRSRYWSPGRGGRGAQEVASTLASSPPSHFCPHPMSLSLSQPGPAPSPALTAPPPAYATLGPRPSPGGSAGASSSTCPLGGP
Method in brief: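 HEK-293 cells transfected with human ENaC α, β and γ cDNA together, plated at 20 000 cells/well, incubated overnight at 37 °C. Loaded with membrane-potential red dye for 30 min at 37 °C. Compound preincubated 5 min in HEPES-buffered salt solution (pH 7.4, 0.3% DMSO), then stimulated with 1 µM S-3969, read on FLIPR. Signal normalized to agonist alone (100%) and agonist plus 30 µM benzamil (0%). n = 4 wells.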

HEK293 = test: Cytotoxicity against HEK293 cells assessed as reduction in cell viability after 48 hrs by CellTiter 96 Aqueous One solution cell proliferation assay; assay type: cell-based; conditions: Homo sapiens, HEK293, 48 h; method in brief: as §1
[3] = target: T2, Urokinase-type plasminogen activator (Homo sapiens, UniProt P00749); test: Inhibition of human kidney uPA using Z-Gly-Gly-Arg-AMC as substrate measured over 15 mins by fluorescence assay
[4] = target: T2, Urokinase-type plasminogen activator; test: Inhibition of human kidney uPA using chromogenic H-D-Ile-L-Pro-L-Arg-p-nitoraniline as substrate by fluorescence assay
Method in brief: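 Enzyme was uPA from human kidney cells at 10 nM final. […] Absorbance change at 405 nm gave initial rates. IC50 from a sigmoidal fit of % residual activity vs log concentration.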

[5] = target: Tissue-type plasminogen activator (Homo sapiens, UniProt P00750); test: Inhibition of tPA (unknown origin) using chromogenic H-D-Ile-L-Pro-L-Arg-p-nitoraniline as substrate by […]
Rattus norvegicus [6] = test: Antikaliuretic effect in Sprague-Dawley rat assessed as decrease in acetazolamide-induced K+ excretion at 1.5 mg/kg, iv measured after 6 hrs post dose relative to acetazolamide-treated control; assay type: ADME, organism-based; parameters: scale not given: the % may be the effect or the level left; conditions: in vivo
Method in brief: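 Male 21-week-old Sprague-Dawley rats, 8 per group. Given 25 mg/kg acetazolamide ip (0.9% saline), then 1.5 mg/kg compound iv (50 mM acetate buffer pH 5.5/5% DMSO, plus 0.5% Tween-80 for some analogs). Vehicle-only group included. Total urine collected in metabolic cages over 6 h. Urine Na+ and K+ measured on a biochemistry analyzer; compared with acetazolamide controls.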

HepG2 = test: Cytotoxicity against human HepG2 cells assessed as reduction in cell viability after 48 hrs by CellTiter 96 Aqueous One solution cell proliferation assay; assay type: functional, cell-based; conditions: HepG2, 48 h; method in brief: as §1
Plasma kallikrein = Plasma kallikrein (Homo sapiens, UniProt P03952); test: Inhibition of human plasma kallikrein using chromogenic L-pyroGlu-L-Pro-L-Arg-p-nitroaniline as substrate by fluorescence assay
[7] = target: Urokinase-type plasminogen activator (Mus musculus, UniProt P06869); test: Inhibition of mouse uPA using Z-Gly-Gly-Arg-AMC as substrate after 15 mins by fluorescence assay
[8] = target: Vitamin K-dependent protein C (Homo sapiens, UniProt P04070); test: Inhibition of activated protein C (unknown origin) using chromogenic L-pyroGlu-L-Pro-L-Arg-p-nitroaniline as substrate by fluorescence assay
Prothrombin = Prothrombin (Homo sapiens, UniProt P00734); test: Inhibition of thrombin (unknown origin) using chromogenic H-D-Ile-L-Pro-L-Arg-p-nitoraniline as substrate by […]
Rattus norvegicus [9] = test: Diuretic effect in Sprague-Dawley rat assessed as increase in acetazolamide-induced urine volume at 1.5 mg/kg, iv measured after 6 hrs post dose relative to acetazolamide-treated control; assay type: ADME, organism-based; conditions: in vivo; method in brief: as §2

Sequence of Urokinase-type plasminogen activator (Mus musculus, UniProt P06869) (P06869 21-178 limits assumed): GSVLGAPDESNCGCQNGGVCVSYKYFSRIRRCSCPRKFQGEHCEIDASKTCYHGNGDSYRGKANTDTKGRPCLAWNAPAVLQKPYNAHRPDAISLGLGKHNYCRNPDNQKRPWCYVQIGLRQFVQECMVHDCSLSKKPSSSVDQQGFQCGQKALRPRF
Sequence of Urokinase-type plasminogen activator (Mus musculus, UniProt P06869) (P06869 180-433 limits assumed): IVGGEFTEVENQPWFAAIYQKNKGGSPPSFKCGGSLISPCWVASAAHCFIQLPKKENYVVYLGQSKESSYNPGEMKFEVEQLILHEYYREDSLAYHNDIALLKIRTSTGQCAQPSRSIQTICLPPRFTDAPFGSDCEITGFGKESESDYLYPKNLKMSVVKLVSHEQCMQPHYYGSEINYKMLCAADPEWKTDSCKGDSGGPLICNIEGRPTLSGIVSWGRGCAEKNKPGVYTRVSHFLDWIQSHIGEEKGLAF
Sequence of Plasminogen (P00747 97-580 limits assumed): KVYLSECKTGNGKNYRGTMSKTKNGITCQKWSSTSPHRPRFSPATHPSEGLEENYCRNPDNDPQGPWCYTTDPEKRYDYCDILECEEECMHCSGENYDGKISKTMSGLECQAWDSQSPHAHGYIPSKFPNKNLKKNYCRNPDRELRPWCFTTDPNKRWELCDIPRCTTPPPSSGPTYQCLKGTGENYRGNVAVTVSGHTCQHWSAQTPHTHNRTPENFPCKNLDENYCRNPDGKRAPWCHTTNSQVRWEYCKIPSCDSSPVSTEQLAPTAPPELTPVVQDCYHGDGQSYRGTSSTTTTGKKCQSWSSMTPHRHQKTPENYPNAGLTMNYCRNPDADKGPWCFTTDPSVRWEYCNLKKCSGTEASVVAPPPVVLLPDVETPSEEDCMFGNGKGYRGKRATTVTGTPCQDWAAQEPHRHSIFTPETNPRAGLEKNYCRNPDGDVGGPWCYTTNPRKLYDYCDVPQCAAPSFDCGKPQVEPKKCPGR
Sequence of Plasminogen (P00747 581-810 limits assumed): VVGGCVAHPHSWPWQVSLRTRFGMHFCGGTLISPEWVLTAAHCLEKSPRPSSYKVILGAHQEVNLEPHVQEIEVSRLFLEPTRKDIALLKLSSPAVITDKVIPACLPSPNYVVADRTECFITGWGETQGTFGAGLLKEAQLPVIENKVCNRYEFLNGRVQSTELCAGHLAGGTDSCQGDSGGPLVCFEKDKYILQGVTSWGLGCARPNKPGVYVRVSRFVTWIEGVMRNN
Sequence of Tissue-type plasminogen activator (P00750 whole entry): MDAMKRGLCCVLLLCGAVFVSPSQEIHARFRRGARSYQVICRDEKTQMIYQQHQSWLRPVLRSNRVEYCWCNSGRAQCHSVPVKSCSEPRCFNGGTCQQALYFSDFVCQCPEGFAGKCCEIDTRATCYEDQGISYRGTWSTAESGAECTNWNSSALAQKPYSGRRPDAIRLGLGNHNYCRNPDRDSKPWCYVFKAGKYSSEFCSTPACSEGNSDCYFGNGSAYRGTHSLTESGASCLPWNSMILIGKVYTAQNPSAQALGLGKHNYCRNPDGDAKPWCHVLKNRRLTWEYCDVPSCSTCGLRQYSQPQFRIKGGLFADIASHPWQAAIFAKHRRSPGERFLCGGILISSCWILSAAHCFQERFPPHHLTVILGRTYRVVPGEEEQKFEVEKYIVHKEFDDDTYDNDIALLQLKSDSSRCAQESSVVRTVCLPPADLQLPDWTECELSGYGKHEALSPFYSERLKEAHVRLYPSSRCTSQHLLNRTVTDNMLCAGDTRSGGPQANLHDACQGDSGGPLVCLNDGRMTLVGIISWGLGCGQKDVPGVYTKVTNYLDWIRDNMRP
Sequence of Plasma kallikrein (P03952 20-390 limits assumed): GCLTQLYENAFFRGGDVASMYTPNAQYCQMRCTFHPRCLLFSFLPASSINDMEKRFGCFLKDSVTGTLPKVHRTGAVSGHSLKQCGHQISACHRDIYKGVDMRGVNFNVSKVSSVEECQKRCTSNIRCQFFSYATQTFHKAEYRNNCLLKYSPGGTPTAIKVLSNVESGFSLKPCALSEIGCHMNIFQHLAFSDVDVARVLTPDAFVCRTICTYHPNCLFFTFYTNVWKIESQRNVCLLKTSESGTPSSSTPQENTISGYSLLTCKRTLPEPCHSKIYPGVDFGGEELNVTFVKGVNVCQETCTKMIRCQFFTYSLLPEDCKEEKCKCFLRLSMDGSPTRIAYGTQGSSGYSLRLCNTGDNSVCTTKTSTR
Sequence of Plasma kallikrein (P03952 391-638 limits assumed): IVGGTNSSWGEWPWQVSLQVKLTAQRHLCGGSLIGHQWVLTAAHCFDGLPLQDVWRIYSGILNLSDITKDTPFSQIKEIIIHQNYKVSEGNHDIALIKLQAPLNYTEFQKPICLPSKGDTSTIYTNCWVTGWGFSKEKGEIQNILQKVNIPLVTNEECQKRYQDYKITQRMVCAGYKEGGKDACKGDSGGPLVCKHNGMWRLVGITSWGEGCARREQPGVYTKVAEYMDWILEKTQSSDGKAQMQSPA
Sequence of Vitamin K-dependent protein C (P04070 43-197 limits assumed): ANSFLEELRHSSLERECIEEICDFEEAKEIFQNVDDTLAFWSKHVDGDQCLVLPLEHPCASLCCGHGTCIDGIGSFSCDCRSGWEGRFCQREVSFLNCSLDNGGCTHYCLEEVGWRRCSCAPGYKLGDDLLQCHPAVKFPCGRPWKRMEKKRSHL
Sequence of Vitamin K-dependent protein C (P04070 212-461 limits assumed): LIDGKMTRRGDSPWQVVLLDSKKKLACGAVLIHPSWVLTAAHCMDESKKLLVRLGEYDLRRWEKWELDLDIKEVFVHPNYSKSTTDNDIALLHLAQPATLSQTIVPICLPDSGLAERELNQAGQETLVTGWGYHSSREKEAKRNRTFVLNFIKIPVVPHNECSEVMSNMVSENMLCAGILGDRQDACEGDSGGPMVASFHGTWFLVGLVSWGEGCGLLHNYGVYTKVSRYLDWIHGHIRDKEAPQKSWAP
Sequence of Coagulation factor XI (P03951 19-387 limits assumed): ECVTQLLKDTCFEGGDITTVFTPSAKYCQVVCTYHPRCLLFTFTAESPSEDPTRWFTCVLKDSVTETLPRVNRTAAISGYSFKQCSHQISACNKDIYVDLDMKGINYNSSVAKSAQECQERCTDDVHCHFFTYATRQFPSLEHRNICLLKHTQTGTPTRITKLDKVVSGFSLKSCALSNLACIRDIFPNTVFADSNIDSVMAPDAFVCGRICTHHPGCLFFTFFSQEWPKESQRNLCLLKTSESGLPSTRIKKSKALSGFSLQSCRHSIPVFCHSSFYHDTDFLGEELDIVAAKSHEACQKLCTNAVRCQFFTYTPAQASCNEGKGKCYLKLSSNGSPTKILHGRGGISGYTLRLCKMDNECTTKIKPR
Sequence of Coagulation factor XI (P03951 388-625 limits assumed): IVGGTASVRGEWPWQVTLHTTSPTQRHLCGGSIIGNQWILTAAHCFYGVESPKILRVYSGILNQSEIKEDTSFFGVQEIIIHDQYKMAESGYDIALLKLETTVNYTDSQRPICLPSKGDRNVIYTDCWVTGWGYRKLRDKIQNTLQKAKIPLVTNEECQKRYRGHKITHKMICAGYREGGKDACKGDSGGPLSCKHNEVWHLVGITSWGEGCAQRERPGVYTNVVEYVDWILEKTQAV
Sequence of Coagulation factor X (P00742 41-179 limits assumed): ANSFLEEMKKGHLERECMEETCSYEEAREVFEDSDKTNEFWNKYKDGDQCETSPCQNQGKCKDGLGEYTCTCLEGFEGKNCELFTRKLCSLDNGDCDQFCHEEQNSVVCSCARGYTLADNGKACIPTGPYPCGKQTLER
Sequence of Coagulation factor X (P00742 235-488 limits assumed): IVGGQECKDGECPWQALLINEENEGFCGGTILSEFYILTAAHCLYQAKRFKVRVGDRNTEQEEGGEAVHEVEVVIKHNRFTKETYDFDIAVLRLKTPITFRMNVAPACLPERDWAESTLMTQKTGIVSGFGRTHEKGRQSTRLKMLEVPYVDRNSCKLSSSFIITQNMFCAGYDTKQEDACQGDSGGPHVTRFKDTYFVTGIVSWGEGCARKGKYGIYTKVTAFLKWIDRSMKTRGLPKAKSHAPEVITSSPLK

Structure (SMILES)	IC50 (HT-1080) [µM]	Activity (Rattus norvegicus [1])	IC50 (Coagulation factor XI) [µM]	IC50 (Coagulation factor X) [µM]	IC50 (Plasminogen) [µM]	inhibition (INH) [2]	IC50 (HEK293) [µM]	Ki [3] [nM]	IC50 [4] [nM]	IC50 [5] [µM]	Activity (Rattus norvegicus [6])	IC50 (HepG2) [µM]	IC50 (Plasma kallikrein) [µM]	Ki [7] [nM]	IC50 [8] [µM]	IC50 (Prothrombin) [µM]	Activity (Rattus norvegicus [9])
N=C(N)NC(=O)c1nc(Cl)c(N2CCCCCC2)nc1N [N,N-HEXAMETHYLENEAMILORIDE]	6.6	Non-Toxic	> 50	> 50	> 10	Not Active	2.8	1360	2400	> 10	24%	20.2	> 50	9310	> 50	> 10	Non-Toxic
N=C(N)NC(=O)c1nc(-c2cc3ccccc3o2)c(N2CCCCCC2)nc1N	4.6	Non-Toxic	31	> 50	> 10	Not Active	3.1	183	530	> 10	Non-Toxic	12.7	11.3	1800	> 50	> 10	Non-Toxic
COc1ncc(-c2nc(C(=O)NC(=N)N)c(N)nc2N2CCCCCC2)cn1	44.8	Non-Toxic	> 50	> 50	> 20	–	74.9	53	39	> 20	24%	57.3	> 50	1610	> 50	> 20	Non-Toxic

From ChEMBL document CHEMBL4196166 (J Med Chem, 2018)
